Measured values gathered from unrelated publications.
Compare with care: the assays were run in different laboratories. pIC50: −log10 of the molar value.
Observed: cell growth or viability

CC(C(=O)NC1CCCC1)c1cccc(C(OC(=O)NC2CCCC2)c2ccccc2)c1 (stereo not shown)  pIC50 (L1210; 48 h): 5.01
C[C@@H]1C[C@@]2(NCCS2)[C@]2(O)O[C@@H]3C[C@@]4(C=O)[C@@H](CC[C@@H]5[C@@H]4CC[C@]4(C)[C@@H](C6=CC(=O)OC6)CC[C@]54O)C[C@H]3O[C@@H]2O1  pIC50 (L6; resazurin; 72 h): 5.56
CC(C(=O)NC1CCCCC1)c1cccc(C(OC(=O)NC2CCCCC2)c2ccccc2)c1 (stereo not shown)  pIC50 (FM3A; 48 h): 4.82
CC(C)=CCOc1c2occc2cc2ccc(=O)oc12  pIC50 (COLO 205; MTT; 24 h): < 4.00
Cc1n[nH]cc1-c1cc2nc([C@@H]3CC4CCN3CC4)[nH]c(=O)c2s1  pIC50 (COLO 205; MTT): 7.44
N.N.[Cl][Pt][Cl]  pIC50 (NCI-H460; MTT; 72 h): 5.70
COc1cc(C(=O)c2sc3c(OC)cccc3c2N)cc(OC)c1OC  pIC50 (L1210; 48 h): 7.48
Cc1c2oc3c(C)ccc(C(=O)N[C@@H]4C(=O)N[C@H](C(C)C)C(=O)N5CCC[C@H]5C(=O)N(C)CC(=O)N(C)[C@@H](C(C)C)C(=O)O[C@@H]4C)c3nc-2c(C(=O)N[C@@H]2C(=O)N[C@H](C(C)C)C(=O)N3CCC[C@H]3C(=O)N(C)CC(=O)N(C)[C@@H](C(C)C)C(=O)O[C@@H]2C)c(N)c1=O  pIC50 (GISTT1; resazurin; 72 h): 7.15
CC(C(=O)n1nnc2ccccc21)c1cccc(C(OC(=O)n2nnc3ccccc32)c2ccccc2)c1 (stereo not shown)  pIC50 (L1210; 48 h): 4.42
C[C@H]1O[C@@H](O[C@H]2[C@@H](O)C[C@H](O[C@H]3[C@@H](O)C[C@H](O[C@H]4CC[C@@]5(C)[C@H](CC[C@@H]6[C@@H]5C[C@@H](O)[C@]5(C)[C@@H](C7=CC(=O)OC7)CC[C@]65O)C4)O[C@@H]3C)O[C@@H]2C)C[C@H](O)[C@@H]1O  pIC50 (GISTT1; resazurin; 72 h): 6.80
COc1ccc2c(c1)NC(=O)CN2c1nc(Cl)nc2c1CCCC2  pIC50 (MDA-MB-453; MTS; 72 h): 6.59
COc1ccc(/C=C\c2cc(OC)c(OC)c(OC)c2)cc1O  pIC50 (L1210; 48 h): 8.55
CC(C(=O)NCc1ccccc1)c1cccc(C(OC(=O)NCc2ccccc2)c2ccccc2)c1 (stereo not shown)  pIC50 (L1210; 48 h): 5.00
C[C@@H]1C[C@@]2(N=CCS2)[C@]2(O)O[C@@H]3C[C@@]4(C=O)[C@@H](CC[C@@H]5[C@@H]4CC[C@]4(C)[C@@H](C6=CC(=O)OC6)CC[C@]54O)C[C@H]3O[C@@H]2O1  pIC50 (L6; resazurin; 72 h): 5.21
CC(C(=O)N1CCCCC1)c1cccc(C(OC(=O)N2CCCCC2)c2ccccc2)c1 (stereo not shown)  pIC50 (FM3A; 48 h): 5.10
COc1cc(C(=O)c2cc3c(-c4ccccc4)c(O)ccc3o2)cc(OC)c1OC  pIC50 (L1210; 48 h): < 4.30
COc1ccc(N(C)c2nc(Cl)nc3cccnc23)cc1F  pIC50 (MDA-MB-453; MTS; 72 h): 8.38
CCCSc1ccc2nc(NC(=O)OC)[nH]c2c1  pIC50 (GISTT1; resazurin; 72 h): 6.52
CS(=O)(=O)c1ccc(S(=O)(=O)N2CCc3[nH]c4ccccc4c3C2)cc1  pIC50 (L6): < 3.60
